Measured values reported in ChEMBL document CHEMBL1765082, “Aminothiazolomorphinans with mixed κ and μ opioid activity” (J Med Chem, 2011).
Activity calls are given as the source filed them. The calls are words filed in the database; no cut-off is given here.

Columns and labels:
[1] = species on record: Homo sapiens; experiment: Selectivity ratio of Ki for human mu opioid receptor to Ki for human kappa opioid receptor
[2] = species on record: Homo sapiens; experiment: Selectivity ratio of Ki for human delta opioid receptor to Ki for human kappa opioid receptor
[3] = molecular target: T1, Kappa-type opioid receptor (Homo sapiens, UniProt P41145); experiment: Antagonist activity at human kappa opioid receptor expressed in CHO cells assessed as […] in U50488-induced [35S]GTPgammaS binding by scintillation counting; type: functional, cell-based
T1 sequence (P41145 whole entry): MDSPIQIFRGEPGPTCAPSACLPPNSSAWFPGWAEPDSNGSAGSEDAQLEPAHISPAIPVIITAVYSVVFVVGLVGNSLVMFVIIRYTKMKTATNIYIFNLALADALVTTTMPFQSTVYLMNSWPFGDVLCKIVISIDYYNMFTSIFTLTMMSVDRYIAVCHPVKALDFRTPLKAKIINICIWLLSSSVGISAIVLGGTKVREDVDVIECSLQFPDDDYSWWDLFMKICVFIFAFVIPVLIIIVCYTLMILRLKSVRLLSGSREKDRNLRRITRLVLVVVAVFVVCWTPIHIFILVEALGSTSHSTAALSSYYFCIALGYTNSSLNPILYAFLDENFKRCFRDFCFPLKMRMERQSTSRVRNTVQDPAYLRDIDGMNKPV

[4] = molecular target: T1, Kappa-type opioid receptor; experiment: Agonist activity at human kappa opioid receptor expressed in CHO cells assessed as [35S]GTPgammaS binding by scintillation counting; type: functional, cell-based
[5] = molecular target: T2, Mu-type opioid receptor (Homo sapiens, UniProt P35372); experiment: Displacement of [3H]DAMGO from human mu opioid receptor expressed in CHO cells after 60 mins by scintillation counting; type: cell-based
T2 sequence (P35372 whole entry): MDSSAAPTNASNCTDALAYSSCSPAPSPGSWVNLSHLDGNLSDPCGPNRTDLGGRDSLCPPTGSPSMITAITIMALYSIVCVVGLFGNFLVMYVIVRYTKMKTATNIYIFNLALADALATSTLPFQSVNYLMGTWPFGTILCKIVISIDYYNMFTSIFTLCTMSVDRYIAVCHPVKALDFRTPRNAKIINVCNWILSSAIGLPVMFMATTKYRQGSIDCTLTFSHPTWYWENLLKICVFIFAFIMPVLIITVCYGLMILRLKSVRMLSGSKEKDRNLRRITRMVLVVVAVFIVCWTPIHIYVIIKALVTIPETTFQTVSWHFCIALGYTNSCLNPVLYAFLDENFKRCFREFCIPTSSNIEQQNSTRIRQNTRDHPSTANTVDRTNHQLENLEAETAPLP

[6] = molecular target: T1, Kappa-type opioid receptor; experiment: Agonist activity at human kappa opioid receptor expressed in CHO cells assessed as [35S]GTPgammaS binding by scintillation counting relative to control; type: functional, cell-based
Summary of the method: (§1)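 Membranes from CHO cells stably expressing human κ (15 μg protein/tube) or μ (7.5 μg protein/tube) opioid receptor, grown in DMEM with 10% FBS at 37 °C, 5% CO2. Twelve agonist concentrations were incubated 60 min at 30 °C in 50 mM Tris-HCl, 3 mM MgCl2, 100 mM NaCl, 0.2 mM EGTA, pH 7.4, with 3 μM GDP and [35S]GTPγS. Filtration, then scintillation counting. Stimulation expressed as percent over basal; ≥3 experiments in triplicate.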

[7] = molecular target: T1, Kappa-type opioid receptor; experiment: Displacement of [3H]U69593 from human kappa opioid receptor expressed in CHO cells after 60 mins by scintillation counting; type: cell-based
[8] = molecular target: Delta-type opioid receptor (Homo sapiens, UniProt P41143); experiment: Displacement of [3H]Naltrindole from human delta opioid receptor expressed in CHO cells after 3 hrs by scintillation counting; type: cell-based
Sequence of Delta-type opioid receptor (P41143 whole entry): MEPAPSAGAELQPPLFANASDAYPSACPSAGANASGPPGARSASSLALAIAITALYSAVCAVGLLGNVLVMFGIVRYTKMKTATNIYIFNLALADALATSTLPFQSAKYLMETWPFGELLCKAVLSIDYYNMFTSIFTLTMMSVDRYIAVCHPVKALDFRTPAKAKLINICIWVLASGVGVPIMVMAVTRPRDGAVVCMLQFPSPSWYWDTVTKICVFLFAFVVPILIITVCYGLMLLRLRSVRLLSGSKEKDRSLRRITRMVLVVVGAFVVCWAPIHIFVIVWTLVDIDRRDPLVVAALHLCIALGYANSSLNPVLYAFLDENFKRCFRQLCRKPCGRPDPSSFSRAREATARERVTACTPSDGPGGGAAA
Summary of the method: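 Membranes from CHO cells expressing human κ, μ or δ opioid receptor were incubated with 12 compound concentrations and a receptor-selective radioligand at 25 °C in 50 mM Tris-HCl, pH 7.5. […] Nonspecific binding was defined with 10 μM naloxone. Ki reported as mean ± SEM, three experiments in triplicate.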

[9] = molecular target: T2, Mu-type opioid receptor; experiment: Agonist activity at human mu opioid receptor expressed in CHO cells assessed as [35S]GTPgammaS binding by scintillation counting relative to control; type: functional, cell-based; summary of the method: as §1
[10] = molecular target: T2, Mu-type opioid receptor; experiment: Antagonist activity at human mu opioid receptor expressed in CHO cells assessed as inhibition of DAMGO-induced [35S]GTPgammaS binding at 10 uM by scintillation counting; type: functional, cell-based
[11] = molecular target: T2, Mu-type opioid receptor; experiment: Agonist activity at human mu opioid receptor expressed in CHO cells assessed as [35S]GTPgammaS binding by scintillation counting; type: functional, cell-based
[12] = molecular target: T2, Mu-type opioid receptor
[13] = molecular target: T2, Mu-type opioid receptor; conditions: cho

Row | SMILES | Ratio Ki [1] | Ratio Ki [2] | Activity [3] | EC50 [4] | Ki [5] | Emax [6] | Ki [7] | Ki [8] | Emax [9] | inhibition [10] | EC50 [11] | IC50 [12] | IC50 [13]
1 | Nc1nc2cc3c(cc2o1)[C@@]12CCCC[C@H]1[C@@H](C3)N(CC1CC1)CC2 | 3 | > 192 |  |  |  |  |  |  |  |  |  |  | 
2 | FC(F)(F)CNc1nc2cc3c(cc2s1)C[C@@H]1[C@@H]2CCCC[C@]32CCN1CC1CC1 | 25 | 210 | inactive | 120 nM | 21 nM | 120% | 0.84 nM | 180 nM |  |  |  |  | 
3 | CC(=O)Nc1nc2cc3c(cc2s1)C[C@@H]1[C@@H]2CCCC[C@]32CCN1CC1CC1 | 4 | 58 |  |  | 57 nM |  | 13 nM | 750 nM |  |  |  |  | 
4 | COc1cccc(CNc2nc3cc4c(cc3s2)C[C@@H]2[C@@H]3CCCC[C@]43CCN2CC2CC2)c1 | 2 | 7 |  |  | 9.1 nM |  | 4.8 nM | 34 nM |  |  |  |  | 
5 | CNc1nc2cc3c(cc2s1)C[C@@H]1[C@@H]2CCCC[C@]32CCN1CC1CCC1 | 1 | 20 |  |  | 1.8 nM |  | 2.4 nM | 47 nM |  |  |  |  | 
6 | CN(C)c1nc2cc3c(cc2s1)C[C@@H]1[C@@H]2CCCC[C@]32CCN1CCCF | 7 | 38 |  |  | 76 nM |  | 11 nM | 420 nM |  |  |  |  | 
7 | CCN(C(C)=O)c1nc2cc3c(cc2s1)C[C@@H]1[C@@H]2CCCC[C@]32CCN1CC1CC1 | 4 | 57 |  |  | 86 nM |  | 13 nM | 740 nM |  |  |  |  | 
8 | Nc1nc2cc3c(cc2s1)C[C@@H]1[C@@H]2CCCC[C@]32CCN1CCCF | 9 | 180 | inactive | 32 nM | 2.7 nM | 100% | 0.3 nM | 54 nM | 65% | 40% | 130 nM |  | 
9 | CCCNc1nc2cc3c(cc2s1)C[C@@H]1[C@@H]2CCCC[C@]32CCN1CC1CC1 | 11 | 49 |  |  | 17 nM |  | 1.6 nM | 79 nM |  |  |  |  | 
10 | Nc1nc2cc3c(cc2s1)C[C@@H]1[C@@H]2CCCC[C@]32CCN1CC1CCC1 | 9 | 290 | inactive |  |  |  |  |  |  |  | > 1000 nM | 85 nM | 
11 | CC(=O)Nc1nc2cc3c(cc2s1)C[C@@H]1[C@@H]2CCCC[C@]32CCN1CCCF | 13 | 180 |  |  | 15 nM |  | 1.2 nM | 220 nM |  |  |  |  | 
12 | Nc1nc2cc3c(cc2s1)C[C@@H]1[C@@H]2CCCC[C@]32CCN1CC1CC1 | 30 | 590 | inactive |  |  |  |  |  |  |  |  |  | Not Active
13 | CCNc1nc2cc3c(cc2s1)C[C@@H]1[C@@H]2CCCC[C@]32CCN1CC1CCC1 | 0.3 | 25 |  |  | 1.1 nM |  | 3.7 nM | 91 nM |  |  |  |  | 
14 | Oc1cccc(CNc2nc3cc4c(cc3s2)C[C@@H]2[C@@H]3CCCC[C@]43CCN2CC2CC2)c1 | 3 | 8 |  |  | 9.9 nM |  | 3.5 nM | 29 nM |  |  |  |  | 
15 | c1ccc(CNc2nc3cc4c(cc3s2)C[C@@H]2[C@@H]3CCCC[C@]43CCN2CC2CC2)cc1 | 5 | 20 |  |  | 10 nM |  | 2.1 nM | 41 nM |  |  |  |  | 
16 | CNc1nc2cc3c(cc2s1)C[C@@H]1[C@@H]2CCCC[C@]32CCN1CCCF |  |  | inactive |  | 7.4 nM | 170% | 0.71 nM | 50 nM |  |  |  |  | Not Active
17 | CCNc1nc2cc3c(cc2s1)C[C@@H]1[C@@H]2CCCC[C@]32CCN1CC1CC1 |  |  | inactive |  | 4.7 nM | 190% | 0.151 nM | 43 nM |  |  |  |  | Not Active
18 | CCCNc1nc2cc3c(cc2s1)C[C@@H]1[C@@H]2CCCC[C@]32CCN1CCCF | 4 | 21 |  |  | 24 nM |  | 5.8 nM | 120 nM |  |  |  |  | 
19 | c1ccc(Nc2nc3cc4c(cc3s2)C[C@@H]2[C@@H]3CCCC[C@]43CCN2CC2CC2)cc1 | 9 | 7 |  |  | 180 nM |  | 21 nM | 140 nM |  |  |  |  | 
20 | CC(=O)N(C)c1nc2cc3c(cc2s1)C[C@@H]1[C@@H]2CCCC[C@]32CCN1CC1CC1 | 16 | 160 |  |  | 110 nM |  | 6.9 nM | 1100 nM |  |  |  |  | 
21 | Nc1nc2cc3c(cc2s1)C[C@@H]1[C@@H]2CCCC[C@]32CCN1C[C@@H]1CCCO1 | 3 | 67 | inactive | 14 nM | 2.4 nM | 190% | 0.83 nM | 56 nM | 120% |  | 71 nM |  | Not Active
22 | CNc1nc2cc3c(cc2s1)C[C@@H]1[C@@H]2CCCC[C@]32CCN1CC1CC1 |  |  | inactive | 14 nM | 3 nM | 82% | 0.066 nM | 25 nM |  |  | 47 nM |  | Not Active
23 | Oc1ccc2c(c1)[C@@]13CCCC[C@H]1[C@@H](C2)N(CC1CC1)CC3 |  |  | inactive |  |  |  |  |  |  |  |  |  | 
24 | CCNc1nc2cc3c(cc2s1)C[C@@H]1[C@@H]2CCCC[C@]32CCN1CCCF |  |  | inactive | 89 nM | 4 nM | 150% | 0.94 nM | 76 nM |  |  | 240 nM |  | Not Active
25 | CN1CC[C@]23CCCC[C@H]2[C@H]1Cc1cc2sc(N)nc2cc13 | 0.17 | 30 |  |  |  |  |  |  |  |  |  |  | 
26 | c1ccc(Nc2nc3cc4c(cc3s2)C[C@@H]2[C@@H]3CCCC[C@]43CCN2CC2CC2)nc1 | 6 |  |  |  | 610 nM |  | 95 nM | > 10000 nM |  |  |  |  | 
27 | CCNC(=S)Nc1nc2cc3c(cc2s1)C[C@@H]1[C@@H]2CCCC[C@]32CCN1CC1CC1 | 7 | 8 |  |  | 130 nM |  | 18 nM | 150 nM |  |  |  |  | 
28 | CN(C)c1nc2cc3c(cc2s1)C[C@@H]1[C@@H]2CCCC[C@]32CCN1CC1CC1 | 22 | 140 | inactive | 46 nM | 10 nM | 110% | 0.45 nM | 65 nM | 57% | 40% | 140 nM |  | 
